Test results published in ChEMBL document CHEMBL1124475, “The thieno[3,2-c]pyridine and furo[3,2-c]pyridine rings: new pharmacophores with potential antipsychotic activity” (J Med Chem, 1989).
Activity calls are given as the source filed them. No cut-off for these calls is given here.

How the values were obtained:
[1] = molecular target: T1, 5-hydroxytryptamine receptor 1A (Rattus norvegicus, UniProt P19327); assay: Ability to bind at serotonin 5-hydroxytryptamine 1A receptors of rat hippocampus by displacing [3H]8-OH-DPAT; format: tissue-based
T1 sequence (P19327 whole entry): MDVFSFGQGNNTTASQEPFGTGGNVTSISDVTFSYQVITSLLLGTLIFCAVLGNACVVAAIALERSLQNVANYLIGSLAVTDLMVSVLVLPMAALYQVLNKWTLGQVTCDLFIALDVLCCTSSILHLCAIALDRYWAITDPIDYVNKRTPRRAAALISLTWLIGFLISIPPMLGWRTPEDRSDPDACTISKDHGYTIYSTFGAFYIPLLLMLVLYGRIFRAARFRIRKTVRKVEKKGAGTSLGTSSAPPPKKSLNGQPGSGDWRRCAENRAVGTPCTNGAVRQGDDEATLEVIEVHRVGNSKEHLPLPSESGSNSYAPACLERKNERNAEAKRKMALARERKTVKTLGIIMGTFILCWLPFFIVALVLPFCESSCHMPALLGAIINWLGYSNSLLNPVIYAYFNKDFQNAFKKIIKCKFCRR
Summary of the method: (§1)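 Rat receptor radioligand displacement, five test-ligand concentrations used to calculate IC50, each assay in duplicate. Some compounds determined four times (in duplicate), with mean IC50 reported.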

Rattus norvegicus [2] = assay: Conditioned avoidance response (CAR) when administered perorally; format: functional; settings: po
[3] = molecular target: T2, Adrenergic receptor alpha-1 (Rattus norvegicus, UniProt P15823+P23944+P43140); assay: Ability to bind at alpha-1 adrenergic receptor by displacing [3H]WB-4101; format: protein assay; summary of the method: as §1
T2 sequence (P15823 whole entry): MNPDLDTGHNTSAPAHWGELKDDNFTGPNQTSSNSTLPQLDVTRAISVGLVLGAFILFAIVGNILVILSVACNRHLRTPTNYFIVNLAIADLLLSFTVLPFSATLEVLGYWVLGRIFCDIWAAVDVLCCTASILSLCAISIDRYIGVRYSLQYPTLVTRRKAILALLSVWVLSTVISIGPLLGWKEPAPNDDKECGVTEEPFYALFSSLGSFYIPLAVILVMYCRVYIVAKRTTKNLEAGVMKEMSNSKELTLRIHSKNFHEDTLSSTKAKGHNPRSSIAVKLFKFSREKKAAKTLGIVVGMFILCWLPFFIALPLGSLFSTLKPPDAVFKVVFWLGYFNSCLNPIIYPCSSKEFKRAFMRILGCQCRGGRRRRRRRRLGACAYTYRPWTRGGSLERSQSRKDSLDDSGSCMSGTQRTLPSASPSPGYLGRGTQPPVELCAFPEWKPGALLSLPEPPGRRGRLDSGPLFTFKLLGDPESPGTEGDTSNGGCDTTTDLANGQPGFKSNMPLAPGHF
T2 sequence (P23944 whole entry): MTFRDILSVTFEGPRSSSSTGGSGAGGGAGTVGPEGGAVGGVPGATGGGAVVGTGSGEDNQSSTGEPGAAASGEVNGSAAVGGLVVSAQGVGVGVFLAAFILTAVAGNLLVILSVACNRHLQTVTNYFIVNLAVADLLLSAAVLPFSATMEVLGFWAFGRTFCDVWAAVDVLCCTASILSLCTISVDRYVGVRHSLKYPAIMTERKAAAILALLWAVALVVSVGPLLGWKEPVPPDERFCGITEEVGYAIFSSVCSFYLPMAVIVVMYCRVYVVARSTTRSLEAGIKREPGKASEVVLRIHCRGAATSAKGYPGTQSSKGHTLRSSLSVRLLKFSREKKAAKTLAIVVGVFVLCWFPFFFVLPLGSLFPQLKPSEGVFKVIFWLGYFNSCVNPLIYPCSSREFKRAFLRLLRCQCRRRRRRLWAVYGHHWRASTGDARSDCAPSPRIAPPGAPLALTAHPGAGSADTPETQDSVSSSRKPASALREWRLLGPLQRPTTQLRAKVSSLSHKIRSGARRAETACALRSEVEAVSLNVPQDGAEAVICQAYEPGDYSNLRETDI
T2 sequence (P43140 whole entry): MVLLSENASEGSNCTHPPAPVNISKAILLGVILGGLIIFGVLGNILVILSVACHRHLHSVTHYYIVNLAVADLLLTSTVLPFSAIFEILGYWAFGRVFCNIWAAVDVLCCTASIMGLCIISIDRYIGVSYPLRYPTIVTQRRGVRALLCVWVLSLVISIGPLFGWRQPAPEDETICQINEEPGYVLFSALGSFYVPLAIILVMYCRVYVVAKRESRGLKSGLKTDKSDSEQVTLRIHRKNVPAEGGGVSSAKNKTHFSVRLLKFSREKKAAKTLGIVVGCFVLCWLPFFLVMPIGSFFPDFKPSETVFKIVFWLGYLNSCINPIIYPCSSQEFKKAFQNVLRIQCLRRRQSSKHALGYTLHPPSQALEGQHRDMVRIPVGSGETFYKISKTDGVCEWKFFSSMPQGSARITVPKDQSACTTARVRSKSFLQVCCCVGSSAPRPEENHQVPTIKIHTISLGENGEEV

D(2) dopamine receptor [4] = molecular target: T3, D(2) dopamine receptor (Rattus norvegicus, UniProt P61169); assay: Ability to bind at Dopamine receptor D2 of rat corpus striatum by displacing [3H]spiperone; summary of the method: as §1
T3 sequence (P61169 whole entry): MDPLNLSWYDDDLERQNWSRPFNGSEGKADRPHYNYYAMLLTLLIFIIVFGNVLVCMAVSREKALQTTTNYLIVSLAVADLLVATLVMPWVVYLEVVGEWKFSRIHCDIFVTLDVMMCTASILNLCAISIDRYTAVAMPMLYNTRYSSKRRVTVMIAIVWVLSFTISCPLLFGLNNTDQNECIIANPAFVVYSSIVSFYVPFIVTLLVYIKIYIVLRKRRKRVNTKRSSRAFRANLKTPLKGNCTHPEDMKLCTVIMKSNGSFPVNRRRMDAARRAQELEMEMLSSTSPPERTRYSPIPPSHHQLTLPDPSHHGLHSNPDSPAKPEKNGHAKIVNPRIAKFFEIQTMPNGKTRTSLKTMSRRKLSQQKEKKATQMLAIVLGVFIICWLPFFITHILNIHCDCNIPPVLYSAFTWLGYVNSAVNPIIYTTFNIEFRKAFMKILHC

[5] = molecular target: T4, Serotonin 2 (5-HT2) receptor (Rattus norvegicus, UniProt P30994+P08909+P14842); assay: Ability to bind at serotonin 5-hydroxytryptamine 2 receptors of rat cortex by displacing [3H]spiperone
[6] = molecular target: T1, 5-hydroxytryptamine receptor 1A; assay: Ability to bind at 5-hydroxytryptamine 1A receptor of rat hippocampus by displacing [3H]8-OH-DPAT; format: tissue-based; summary of the method: as §1
D(2) dopamine receptor [7] = molecular target: T3, D(2) dopamine receptor; assay: Ability to bind at dopamine receptor D2 of rat corpus striatum by displacing [3H]spiperone
[8] = molecular target: Serotonin 1 (5-HT1) receptor (Rattus norvegicus, UniProt P28564+P30940+P19327+P28565); assay: Ability to bind at 5-hydroxytryptamine 1 receptor of rat hippocampus by displacing [3H]5-HT; format: tissue-based; summary of the method: as §1
[9] = molecular target: T2, Adrenergic receptor alpha-1; assay: Ability to bind at Alpha-1 adrenergic receptor by displacing [3H]WB-4101; format: protein assay
Mus musculus = assay: Blockade of apomorphine-induced climbing in mice when administered perorally; IA Inactive; format: functional, organism-based
Summary of the method: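 Male mice habituated 30 min in individual cages, then dosed orally (distilled H2O or 0.5% Methocel suspension, 10 mL/kg) or vehicle. Apomorphine 1.5 mg/kg sc given 30 min later. Climbing scored at 10, 20, 30 min post-apomorphine. At least five animals per dose, maximum 100 mg/kg.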

Rattus norvegicus [10] = assay: Blockade of apomorphine-induced stereotypy in rats when administered perorally; format: functional; settings: po
Rattus norvegicus [11] = assay: Induction of catalepsy in rats when administered perorally and maximum dose examined was 4 times the ED50 value established in CAR; Inactive; format: functional, organism-based
Rattus norvegicus [12] = assay: Blockade of Sidman-avoidance activity in rats when administered perorally; format: functional
Summary of the method: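 Rats trained in once-daily Sidman sessions until stable; non-learners after 3 days replaced. Twelve rats dosed 30 min before session. Each rat compared with mean of its previous three drug-free days by paired t test. Testing continued to minimally effective dose; maximum usually 100 mg/kg. MED is mean over 12 animals.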

[13] = molecular target: T4, Serotonin 2 (5-HT2) receptor; assay: Ability to bind at 5-hydroxytryptamine 2 receptor of rat cortex by displacing [3H]spiperone

Row | SMILES | IC50 [1] | ED50 (Rattus norvegicus [2]) | IC50 (D(2) dopamine receptor [4]) | IC50 [5] | IC50 (D(2) dopamine receptor [7]) | IC50 [8] | further results
1 | Cc1cc2c(N3CCN(CCCC(O)c4ccc(F)cc4)CC3)nccc2o1.Cl (configuration not stated) | 6.2 nM | 23.2 mg/kg |  |  |  |  | 
2 | O=C1CSCC(=O)N1CCCCN1CCN(c2nccc3sccc23)CC1 | 1.15 nM | 31.9 mg/kg | 608 nM | 6.7 nM |  |  | IC50 [3]: 1.1 nM
3 | Cl.Cn1ccc2c(N3CCN(CCCCN4C(=O)SC5(CCCC5)C4=O)CC3)nccc21 |  | 59.5 mg/kg |  |  | 517 nM |  | IC50 [6]: 246 nM
4 | Cl.O=C1c2ccccc2S(=O)(=O)N1CCCCN1CCN(c2nccc3sccc23)CC1 | 0.68 nM | > 62.5 mg/kg | 320 nM | 5.7 nM |  | 2.3 nM | IC50 [3]: 1.2 nM
5 | Cc1cc2c(N3CCN(CCCCN4C(=O)SC5(CCCC5)C4=O)CC3)nccc2o1.Cl |  | 28.4 mg/kg |  |  | 751 nM |  | IC50 [6]: 2.2 nM; IC50 [9]: 27.5 nM
6 | Cl.O=C1CCCC(=O)N1CCCCN1CCN(c2nccc3sccc23)CC1 | 2.5 nM | 5.4 mg/kg |  | 19.1 nM |  |  | MED50 (Mus musculus): inactive; ED50 (Rattus norvegicus [10]): 55.6 mg/kg; ED50 (Rattus norvegicus [11]): inactive; MED (Rattus norvegicus [12]; po): 20 mg/kg
7 | Cc1cc2c(N3CCN(CCCCN4C(=O)SC5(CCCC5)C4=O)CC3)nccc2s1.Cl |  | 35.4 mg/kg |  |  | 279 nM | 3.6 nM | IC50 [13]: 43.4 nM
8 | Cl.O=C1SC2(CCCC2)C(=O)N1CCCCN1CCN(c2nccc3sccc23)CC1 |  | 11.6 mg/kg |  |  | 88.3 nM | 8.1 nM | IC50 [9]: 30.5 nM; ED50 (Rattus norvegicus [10]): 35.2 mg/kg; MED50 (Rattus norvegicus [12]): 5 mg/kg; IC50 [13]: 3.9 nM
9 | CC1(C)CC(=O)N(CCCCN2CCN(c3nccc4occc34)CC2)C(=O)C1.Cl |  | 4.2 mg/kg |  |  | 626 nM |  | IC50 [6]: 8.64 nM; IC50 [9]: 47 nM
10 | Cl.O=C1c2ccccc2C(=O)N1CCCCN1CCN(c2nccc3sccc23)CC1 | 2.7 nM | 38.9 mg/kg | 306 nM | 2.8 nM |  | 5.3 nM | IC50 [3]: 0.69 nM
11 | Cl.Cn1ccc2c(N3CCN(CCCCN4C(=O)COCC4=O)CC3)nccc21 |  | > 100 mg/kg | > 1000 nM |  |  |  | 
12 | Cl.Cn1ccc2c(N3CCN(CCCCN4C(=O)CC(C)(C)CC4=O)CC3)nccc21 |  | 67.2 mg/kg | > 1000 nM |  |  |  | 
13 | CC1(C)CC(=O)N(CCCCN2CCN(c3nccc4sc(Br)cc34)CC2)C(=O)C1.Cl |  | 65.3 mg/kg | 228 nM | 70.9 nM |  | 3.7 nM | IC50 [3]: 27.2 nM
14 | Cl.O=C1CSCC(=O)N1CCCCN1CCN(c2nccc3occc23)CC1 |  | 35.8 mg/kg | > 1000 nM |  |  |  | 
15 | Cl.OC(CCCN1CCN(c2nccc3occc23)CC1)c1ccc(F)cc1 (configuration not stated) | 12.4 nM | 3.1 mg/kg | 339 nM | 55.2 nM |  |  | IC50 [3]: 23.8 nM
16 | Cl.O=C1SC2(CCCC2)C(=O)N1CCCCN1CCN(c2nccc3sc(Br)cc23)CC1 |  | > 100 mg/kg |  |  | 440 nM | 25.3 nM | IC50 [13]: 116 nM
17 | CC1CC(=O)N(CCCCN2CCN(c3nccc4sccc34)CC2)C(=O)C1.Cl | 1.3 nM | 2.9 mg/kg | 663 nM | 4.2 nM |  | 8.8 nM | MED50 (Mus musculus): inactive; ED50 (Rattus norvegicus [10]): 39.5 mg/kg; ED50 (Rattus norvegicus [11]): inactive
18 | Cc1cc2c(N3CCN(CCCCN4C(=O)CC(C)(C)CC4=O)CC3)nccc2o1.Cl | 4.9 nM | 13.8 mg/kg | 708 nM |  |  |  | 
19 | Cl.O=C1SC2(CCCC2)C(=O)N1CCCCN1CCN(c2nccc3occc23)CC1 |  | 9.2 mg/kg |  |  | 331 nM |  | IC50 [9]: 23.5 nM
